Assay results as given in ChEMBL document CHEMBL1124216, “A novel class of potential central nervous system agents. 3-Phenyl-2-(1-piperazinyl)-5H-1-benzazepines” (1988).

How the values were obtained:
Format in all cases: functional
Mus musculus [1] = assay: Antiexploratory activity (EXPL) of mice determined by an antimex activity meter, 50 mg/kg of dose was administered perorally; Moderate inhibition (51-71%); settings: route oral
Mus musculus [2] = assay: Antireserpine activity (RES) of mice after peroral administration of 50 mg/kg of compound; Moderate inhibition (51-71%); settings: route oral
Mus musculus [3] = assay: Exploratory activity of mice determined by an antimex activity meter, 10 mg/kg of dose was administered perorally; settings: route oral
Canis familiaris = assay: Inhibition of apomorphine induced emesis in dogs at 1 mg/kg of dose.; settings: Canis lupus familiaris
In short: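 Beagle dogs (10-15 kg), groups of three, given compound po in a gelatin capsule; 2 h later apomorphine hydrochloride 0.3 mg/kg sc. Vomiting counted for 1 h; mean inhibition as percent of control. ED50 is the dose giving 50% inhibition of emesis, by Litchfield-Wilcoxon.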

Mus musculus [4] = assay: The homovanillic acid (HVA) levels in mouse brain at 50 mg/kg of dose.
In short: (§1)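 Mice dosed orally in 0.5% aqueous tragacanth; brains of five mice per compound pooled. Homovanillic acid measured in brain extracts and reported as brain level.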

Mus musculus [5] = assay: The homovanillic acid (HVA) levels in mouse brain at 10 mg/kg of dose.; in short: as §1
Mus musculus [6] = assay: Antiexploratory activity (EXPL) of mice determined by an antimex activity meter, 10 mg/kg of dose was administered perorally; Moderate inhibition (51-71%); settings: route oral
Mus musculus [7] = assay: Exploratory activity of mice determined by an antimex activity meter, 50 mg/kg of dose was administered perorally; settings: Mus musculus, po
In short: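 Male Std-ddY mice (20-25 g), five per dose; compound in 0.5% aqueous tragacanth given orally. Two hours later each mouse placed in an Animex activity meter cage and locomotor activity counted for 3 min. Mean suppression expressed as percent inhibition of control; ED50 by Litchfield-Wilcoxon.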

Mus musculus [8] = assay: Antiexploratory activity (EXPL) of mice determined by an antimex activity meter, 50 mg/kg of dose was administered perorally; Potent inhibition; settings: route oral
Mus musculus [9] = assay: 3,4 -Dihydroxy phenylacetic acid (DOPAC) levels in mouse brain at 10 mg/kg dose.
In short: (§2)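 Male Std-ddY mice, 20-25 g, dosed orally with compound in 0.5% aqueous tragacanth. DOPAC was measured fluorometrically after purification by column chromatography on Sephadex G-10 and QAE-Sephadex. Brains from five mice per compound were pooled for each determination.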

Mus musculus [10] = assay: 3,4 -Dihydroxy phenylacetic acid (DOPAC) levels in mouse brain at 50 mg/kg dose.; in short: as §2
Mus musculus [11] = assay: Antiexploratory activity (EXPL) of mice determined by an antimex activity meter, 100 mg/kg of dose was administered perorally; No inhibition; settings: route oral
Mus musculus [12] = assay: Antimaximal electroshock seizure (MES) activity in mice after peroral administration of 100 mg/kg of compound; 0/5; settings: route oral
Mus musculus [13] = assay: Antireserpine activity (RES) of mice after peroral administration of 100 mg/kg of compound; […]; settings: route oral
Mus musculus [14] = assay: Antitremorine activity(TRM) of mice after peroral administration of 100 mg/kg of compound; No inhibition; settings: route oral
Mus musculus [15] = assay: Antimaximal electroshock seizure (MES) activity in mice after peroral administration of 100 mg/kg of compound; 3/5; settings: route oral
Mus musculus [16] = assay: Antiexploratory activity (EXPL) of mice determined by an antimex activity meter,100 mg/kg of dose was administered perorally; Slight inhibition (31-50%)
Mus musculus [17] = assay: Antimaximal electroshock seizure activity was determined in mice when administered perorally; settings: po
Mus musculus [18] = assay: Antireserpine activity (RES) of mice after peroral administration of 100 mg/kg of compound; No inhibition; settings: route oral
Mus musculus [19] = assay: Antipentylene tetrazole activity was determined in mice when administered perorally; settings: po
In short: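 Groups of five male Std-ddY mice received compound orally in 0.5% tragacanth, then pentylenetetrazole 175 mg/kg ip. Blockade of the tonic extensor component scored as anticonvulsant. ED50 was the dose protecting 50% of animals (Litchfield-Wilcoxon).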

Mus musculus [20] = assay: Antimaximal electroshock seizure (MES) activity in mice after peroral administration of 100 mg/kg of compound; 2/5; settings: route oral
Mus musculus [21] = assay: Antimaximal electroshock seizure (MES) activity in mice after peroral administration of 100 mg/kg of compound; 4/5; settings: route oral
Mus musculus [22] = assay: Antiexploratory activity (EXPL) of mice determined by an antimex activity meter, 100 mg/kg of dose was administered perorally; settings: route oral
Mus musculus [23] = assay: Antireserpine activity (RES) of mice after peroral administration of 100 mg/kg of compound; settings: route oral
Mus musculus [24] = assay: Antitremorine activity(TRM) of mice after peroral administration of 100 mg/kg of compound; settings: route oral
Mus musculus [25] = assay: Antimaximal electroshock seizure (MES) activity in mice after peroral administration of 10 mg/kg of compound; 0/5; settings: route oral

Q: How did the inhibition in vivo at 50 mg/kg (Mus musculus [1]) turn out when `CN1CCN(C2=Nc3ccccc3CC=C2c2ccc(O)cc2)CC1` was run?
A: Its inhibition in vivo at 50 mg/kg is 51%.

Q: What about the inhibition in vivo at 50 mg/kg (Mus musculus [2]) of the same compound?
A: The inhibition in vivo at 50 mg/kg was 51%.

Q: What does the source list for `Fc1ccc(C2=CCc3ccccc3N=C2N2CCN(C3CCCCC3)CC2)cc1.O=C(O)/C=C/C(=O)O`?
A: inhibition in vivo at 10 mg/kg (Mus musculus [3]): 61.4%; inhibition in vivo at 1 mg/kg (Canis familiaris): 46%; Control (Mus musculus [4]): 343%; Control (Mus musculus [5]): 295%; inhibition in vivo at 10 mg/kg (Mus musculus [6]): 51%; inhibition in vivo at 50 mg/kg (Mus musculus [7]): 84.6%; inhibition in vivo at 50 mg/kg (Mus musculus [8]): > 71%; Control (Mus musculus [9]): 244%; Control (Mus musculus [10]): 334%

Q: Which inhibition in vivo at 100 mg/kg (Mus musculus [11]) does the source give for `CN1CCN(C2=Nc3ccccc3CC=C2c2cccnc2)CC1` here?
A: Its inhibition in vivo at 100 mg/kg is < 30%.

Q: What about the Activity (Mus musculus [12]) of the same compound?
A: Its Activity is 0.

Q: And the inhibition in vivo at 100 mg/kg (Mus musculus [13])?
A: Its inhibition in vivo at 100 mg/kg is > 71%.

Q: And the inhibition in vivo at 100 mg/kg (Mus musculus [14])?
A: Its inhibition in vivo at 100 mg/kg is < 30%.

Q: How did the Activity (Mus musculus [15]) turn out when `Cc1ccc2c(c1)CC=C(c1ccccc1)C(N1CCN(CCO)CC1)=N2.O=C(O)/C=C/C(=O)O` was run?
A: The Activity was 3.

Q: And the Inhibition (Mus musculus [16])?
A: The Inhibition was 31%.

Q: What about the ED50 (Mus musculus [17]) of the same compound?
A: The ED50 was 103 mg/kg.

Q: And the inhibition in vivo at 100 mg/kg (Mus musculus [18])?
A: The inhibition in vivo at 100 mg/kg was < 30%.

Q: And the ED50 (Mus musculus [19])?
A: Its ED50 is 39.4 mg/kg.

Q: And the inhibition in vivo at 100 mg/kg (Mus musculus [14])?
A: Its inhibition in vivo at 100 mg/kg is < 30%.

Q: Which inhibition in vivo at 100 mg/kg (Mus musculus [11]) does the source give for `CCN1CCN(C2=Nc3ccc(Br)cc3CC=C2c2ccc(Cl)cc2)CC1.O=C(O)/C=C/C(=O)O` here?
A: The inhibition in vivo at 100 mg/kg was < 30%.

Q: What about the inhibition in vivo at 100 mg/kg (Mus musculus [18]) of the same compound?
A: Its inhibition in vivo at 100 mg/kg is < 30%.

Q: And the Activity (Mus musculus [20])?
A: Its Activity is 2.

Q: And the inhibition in vivo at 100 mg/kg (Mus musculus [14])?
A: The inhibition in vivo at 100 mg/kg was < 30%.

Q: For `CN1CCN(C2=Nc3ccc(Cl)cc3CC=C2c2ccccc2)CC1.Cl.Cl`, which Activity (Mus musculus [21]) is on record?
A: The Activity was 4.

Q: What about the inhibition in vivo at 100 mg/kg (Mus musculus [22]) of the same compound?
A: The inhibition in vivo at 100 mg/kg was < 30%.

Q: And the ED50 (Mus musculus [17])?
A: Its ED50 is 89.4 mg/kg.

Q: What about the inhibition in vivo at 100 mg/kg (Mus musculus [23]) of the same compound?
A: Its inhibition in vivo at 100 mg/kg is < 30%.

Q: And the inhibition in vivo at 100 mg/kg (Mus musculus [24])?
A: The inhibition in vivo at 100 mg/kg was > 71%.

Q: And the Activity (Mus musculus [25])?
A: Its Activity is 0.

Q: What about the ED50 (Mus musculus [19]) of the same compound?
A: The ED50 was 42.9 mg/kg.
